Screening data (PubChem)
In the library only some 1.7% were active in any assay of this set; here they are far more common.
RanGTP-Impb inh – inhibitors of RanGTP-importin-beta interaction, primary screen, biochemical, FRET, CFP-Ran, YFP-importin-beta, homogeneous; 300,000 tested, 1.1% active; cell-free CFP-Ran/YFP-importin-beta FRET ratio; inhibition, % (concentration not given with the values);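 active = more than half of the replicate wells show a fall in the fluorescence ratio signal beyond about 16%, limit read from the data, passing the limit was not always enough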
Runt-SMMHC FRET – blocks binding of human RUNX1 Runt domain to CBFb-SMMHC; Cerulean-Runt/Venus-CBFb-SMMHC FRET ratio 530/480, 1 h; inhibition, % at 20 µM; 220,000 tested, 0.74% active;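 active = mean inhibition across duplicate retests at 20 µM reaching about 50%, limit read from the data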;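 also: inhibitors lower the FRET ratio by blocking Runt binding to CBFb-SMMHC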
Target sequence (Q01196 whole entry, looked up, the tested form may be a part): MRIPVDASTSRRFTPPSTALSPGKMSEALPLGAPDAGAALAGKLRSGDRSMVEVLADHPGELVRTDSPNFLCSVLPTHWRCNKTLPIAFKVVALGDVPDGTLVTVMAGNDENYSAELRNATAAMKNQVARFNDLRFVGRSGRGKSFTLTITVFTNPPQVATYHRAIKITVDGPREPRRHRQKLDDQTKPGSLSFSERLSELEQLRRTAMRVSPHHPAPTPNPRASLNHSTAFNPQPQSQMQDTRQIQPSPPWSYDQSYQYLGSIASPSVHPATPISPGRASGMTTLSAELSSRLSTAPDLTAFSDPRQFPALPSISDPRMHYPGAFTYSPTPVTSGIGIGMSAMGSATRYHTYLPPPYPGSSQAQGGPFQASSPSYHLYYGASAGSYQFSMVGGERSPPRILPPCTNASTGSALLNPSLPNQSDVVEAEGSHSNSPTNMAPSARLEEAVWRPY
Target sequence (Q13951 whole entry, looked up, the tested form may be a part): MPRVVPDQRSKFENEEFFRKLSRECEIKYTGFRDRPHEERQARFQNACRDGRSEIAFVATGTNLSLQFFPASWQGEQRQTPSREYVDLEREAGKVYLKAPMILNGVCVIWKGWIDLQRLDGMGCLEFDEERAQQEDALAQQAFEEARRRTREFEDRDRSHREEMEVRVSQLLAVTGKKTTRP
Hck-Nef inh – inhibitors of human Hck kinase activated by Nef; Recombinant Hck-YEEI plus Nef, Z-Lyte FRET kinase assay; inhibition, % at 20 µM; 220,000 tested, 0.68% active;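 active = Hck-Nef kinase inhibition above about 50%, limit read from the data; inactive = inhibition below that limit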
Runt-CBFb FRET – blocks binding of human RUNX1 Runt domain to CBFb. Q01196+Q13951. Cerulean-Runt/Venus-CBFb FRET ratio 530/480, 1 h. inhibition, % at 20 µM. 220,000 tested, 0.46% active. AID 1496;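 active = inhibition over about 50% at 20 µM in the single-dose screen, limit read from the data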
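Schedule: protein complex preformed 1 h, compound exposure 1 h, room temperature, dark; test system: Cerulean-labeled Runt domain protein; amount: 100 nM per protein; buffer or medium: Tris 50 mM pH 7.5, KCl, K2SO4, 0.01% BSA; read-out: loss of energy transfer signal; detection: FRET fluorescence; controls: 5 µM unlabeled CBFb as full-inhibition high control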
Of the large screens only hits and unclear results are named; the others gave an inactive call.

Cc1ccc(-c2nc(C=Nc3ccccc3)c(O)o2)cc1	none
Cc1nc2c(O)cccc2cc1CO	none
N#CC1(NC(=O)Cn2ncc(Cl)c(Cl)c2=O)CCCCC1	none (no result: Runt-SMMHC FRET, Hck-Nef inh, Runt-CBFb FRET)
COc1cccc2c(=O)c3cccc(N)c3[nH]c12	RanGTP-Impb inh 127 (no result: Runt-SMMHC FRET)
O=C(Nc1nc(-c2cccnc2)cs1)c1ccccc1[N+](=O)[O-]	RanGTP-Impb inh 18
CCCCCNC(=O)C(C#N)c1nc2ccccc2nc1N1CCCC1 (centres undefined)	RanGTP-Impb inh 20.0
CCc1nn(CC(=O)NCCCN2CCOCC2)c(=O)c2cc3cc(F)ccc3n12	none (no result: Runt-SMMHC FRET, Hck-Nef inh, Runt-CBFb FRET)
Cc1cc(C)c(C(=O)NCC(=O)c2ccccc2)c(C)c1	none (no result: Runt-SMMHC FRET, Hck-Nef inh, Runt-CBFb FRET)
CCCC(=O)Nc1nn(CC(C)C)c2nc3cc(C)ccc3cc12	RanGTP-Impb inh 28 (no result: Runt-SMMHC FRET, Hck-Nef inh, Runt-CBFb FRET)
CCn1nc(NS(=O)(=O)c2ccccc2[N+](=O)[O-])c2cc3cccc(C)c3nc21	none (no result: Runt-SMMHC FRET, Hck-Nef inh, Runt-CBFb FRET)
COc1ccccc1N1CCN(C(=O)c2cc3c(=O)n4cccc(C)c4nc3s2)CC1	RanGTP-Impb inh 31 (no result: Runt-SMMHC FRET, Hck-Nef inh, Runt-CBFb FRET)
CCC(=O)Oc1ccc2c(C)cc(=O)oc2c1C(=O)CC	Hck-Nef inh 154
COC(=O)CCSCC(=O)Nc1ccc(C)c(S(=O)(=O)N2CCCCC2)c1	none
COCCN1C=C(C(=O)OC)C(c2ccc(OC)c(OC)c2)C(C(=O)OC)=C1	none
Nc1nc(N)c(N=Nc2ccc(SCC(=O)O)cc2)c(=O)[nH]1	RanGTP-Impb inh 44.0
CCCCCC(O)(c1ccc(OCC)cc1)C(CN1CCOCC1)c1ccccc1 (centres undefined)	none (no result: Runt-SMMHC FRET, Hck-Nef inh, Runt-CBFb FRET)
CCOC(=O)Cc1csc(NC(=O)CSc2nc(=O)[nH]c3c2CCC3)n1	none (no result: Runt-SMMHC FRET, Hck-Nef inh, Runt-CBFb FRET)
CCn1nc(NC(=O)c2ccncc2)c2cc3ccc(C)cc3nc21	RanGTP-Impb inh 24
CCN(c1ccc(OC)cc1)S(=O)(=O)c1nnc(NC(=O)c2ccccc2Cl)s1	none (no result: Runt-SMMHC FRET, Hck-Nef inh, Runt-CBFb FRET)
CCC(C)Oc1cc(-c2ccnc(Nc3cccc(Cl)c3)n2)ccn1 (centres undefined)	none
CC(=O)Oc1ccc(OC(C)=O)c2c1CC(C)=C(C)C2	none
CCCCCCNC(=O)c1c(N)n(/N=C/c2ccco2)c2nc3ccccc3nc12	none (no result: RanGTP-Impb inh, Runt-SMMHC FRET, Runt-CBFb FRET)
Cc1cc(N2C(=O)C3CCC(c4ccccc4)CC3C2=O)no1 (centres undefined)	RanGTP-Impb inh inconclusive
Cc1c(C(=O)Nc2cccc([N+](=O)[O-])c2)sc2ncn(CC(=O)N3CCOCC3)c(=O)c12	none (no result: Runt-SMMHC FRET, Hck-Nef inh, Runt-CBFb FRET)
CCNC(=O)CSc1nc2ccccc2c(=O)n1CCCOC(C)C	none
COc1ccc(-c2ccc(-c3noc(-c4cccs4)n3)c(OC)n2)cc1	RanGTP-Impb inh 29.6
CCCCn1c(NC(=O)c2ccccc2Cl)c(C#N)c2nc3ccccc3nc21	Runt-SMMHC FRET 60, Runt-CBFb FRET 84
COc1cc(OC)c2c(O)c3c(c(-c4c5c(c(O)c6c(OC)cc(OC)cc46)CO[C@@H](C)[C@H]5O)c2c1)[C@H](O)[C@H](C)OC3	RanGTP-Impb inh inconclusive, Hck-Nef inh 51
NS(=O)(=O)c1ccc(-c2ccc(/C=N/Nc3ccc(C(=O)O)cc3)o2)cc1	none
CCn1cc(S(=O)(=O)NCCc2ccccc2OC)cn1	none (no result: Runt-SMMHC FRET, Hck-Nef inh, Runt-CBFb FRET)
CCOC(=O)c1cc2c(=O)n3ccccc3nc2n(CCCOC)c1=NC(C)=O	Hck-Nef inh 173, Runt-CBFb FRET 56 (not shown: RanGTP-Impb inh)
COCCN1C=C(C(=O)OC)C(c2ccccc2C(F)(F)F)C(C(=O)OC)=C1	RanGTP-Impb inh 55.6, Runt-SMMHC FRET 81.6, Hck-Nef inh 65.3, Runt-CBFb FRET 121.7
COC(=O)Cn1c(=NC(=O)c2ccc(S(=O)(=O)N3CCc4ccccc4C3)cc2)sc2cc(OC)ccc21	RanGTP-Impb inh 23
CCOC(=O)c1c(-c2ccc(C)s2)csc1N	RanGTP-Impb inh 24
CCN(CC)c1ccc2c(C)c(Cl)c(=O)oc2c1	RanGTP-Impb inh 108, Runt-SMMHC FRET 91, Hck-Nef inh active
CCOC(=O)c1sc(=NC(=O)c2ccco2)n(C)c1C	none (no result: RanGTP-Impb inh)
CC(=O)c1sc2ccccc2c1OC(=O)c1ccco1	RanGTP-Impb inh 38
Cc1cc(Oc2nc3ccccn3c(=O)c2/C=C(\C#N)C(=O)NC2CCS(=O)(=O)C2)ccc1Cl (centres undefined)	RanGTP-Impb inh 59 (no result: Runt-SMMHC FRET, Hck-Nef inh, Runt-CBFb FRET)
